pEC50: −log10 of the molar value. One block for each compound: values may come before it.
Columns and labels:
[1] = tested on: Hepatitis C virus; test: Antiviral activity against HCV genotype 1a H77 infected in human HuH7 replicon cells assessed as inhibition of viral replication after 3 days by luciferase reporter gene assay; format: functional, organism-based, Hepacivirus hominis; conditions: subtype 1a H77, Huh-7, 72 h
Method in brief: (§1)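 Stable subgenomic replicon cell lines (genotype 1a-H77 or 1b-Con1) carrying a luciferase reporter; compounds added in DMEM with 5% FBS, cells incubated 3 days with or without compound, then lysed and luciferase activity read; EC50 from nonlinear regression fit to 4-parameter logistic equation.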

[2] = tested on: Hepatitis C virus; test: Antiviral activity against HCV genotype 1b Con1 infected in human HuH7 replicon cells assessed as inhibition of viral replication after 3 days by luciferase reporter gene assay; format: functional, organism-based, Hepacivirus hominis; conditions: subtype 1b Con1, Huh-7, 72 h; method in brief: as §1
[3] = Cytotoxicity against human HuH7 cells assessed as reduction in cell viability; format: cell-based, Huh-7; conditions: read-out: TD50 (the source's name)
[4] = tested on: Hepatitis C virus; test: Antiviral activity against HCV genotype 1b Con1 expressing wild type NS5B infected in human HuH7 replicon cells assessed as inhibition of viral replication after 4 days by luciferase reporter gene based assay; format: functional, organism-based, Hepacivirus hominis; conditions: subtype 1b Con1, Huh-7, 96 h
[5] = tested on: Hepatitis C virus; test: Antiviral activity against HCV genotype 1b Con1 expressing NS5B S282T mutant infected in human HuH7 replicon cells assessed as inhibition of viral replication after 4 days by luciferase reporter gene based assay; format: functional, organism-based, Hepacivirus hominis; conditions: subtype 1b Con1, Huh-7, 96 h
[6] = tested on: Hepatitis C virus; test: Antiviral activity against HCV genotype 2a expressing wild type NS5B infected in human HuH7 replicon cells assessed as inhibition of viral replication after 4 days by luciferase reporter gene based assay; format: functional, organism-based, Hepacivirus hominis; conditions: subtype 2a, Huh-7, 96 h
[7] = tested on: Hepatitis C virus; test: Antiviral activity against HCV genotype 2a expressing NS5B S282T mutant infected in human HuH7 replicon cells assessed as inhibition of viral replication after 4 days by luciferase reporter gene based assay; format: functional, organism-based, Hepacivirus hominis; conditions: subtype 2a, Huh-7, 96 h
[8] = tested on: Hepatitis C virus; test: Antiviral activity against HCV genotype 3a expressing wild type NS5B infected in human HuH7 replicon cells assessed as inhibition of viral replication after 4 days by luciferase reporter gene based assay; format: functional, organism-based, Hepacivirus hominis; conditions: subtype 3a, Huh-7, 96 h
[9] = tested on: Hepatitis C virus; test: Antiviral activity against HCV genotype 3a expressing NS5B S282T mutant infected in human HuH7 replicon cells assessed as inhibition of viral replication after 4 days by luciferase reporter gene based assay; format: functional, organism-based, Hepacivirus hominis; conditions: subtype 3a, Huh-7, 96 h
[10] = tested on: Hepatitis C virus; test: Antiviral activity against HCV genotype 4a expressing wild type NS5B infected in human HuH7 replicon cells assessed as inhibition of viral replication after 4 days by luciferase reporter gene based assay; format: functional, organism-based, Hepacivirus hominis; conditions: subtype 4a, Huh-7, 96 h
[11] = tested on: Hepatitis C virus; test: Antiviral activity against HCV genotype 6a expressing wild type NS5B infected in human HuH7 replicon cells assessed as inhibition of viral replication after 4 days by luciferase reporter gene based assay; format: functional, organism-based, Hepacivirus hominis; conditions: subtype 6a, Huh-7, 96 h
[12] = Prodrug conversion in Beagle dog liver assessed as nucleotide triphosphate level at 5 mg/kg, po administered as single dose measured after 4 hrs by LC-MS/MS analysis; format: ADME, organism-based, Canis lupus familiaris; conditions: in vivo
[13] = Prodrug conversion in Beagle dog liver assessed as nucleotide triphosphate level at 5 mg/kg, po co-dosed with 5 mg/kg sofosbuvir measured after 4 hrs by LC-MS/MS analysis; format: ADME, organism-based, Canis lupus familiaris; conditions: in vivo
Method in brief: (§2)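 Beagle dogs (3 per time point) given single oral prodrug 5 mg/kg in EtOH:PEG-400:Phosal 53 MCT (10:30:60, w/w), cassette-dosed with sofosbuvir 5 mg/kg as internal standard; liver biopsies at 4 or 24 h, flash frozen, triphosphate measured by LC-MS/MS.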

[14] = Prodrug conversion in Beagle dog liver assessed as nucleotide triphosphate level at 5 mg/kg, po administered as single dose measured after 24 hrs by LC-MS/MS analysis; format: ADME, organism-based, Canis lupus familiaris; conditions: in vivo
[15] = Prodrug conversion in Beagle dog liver assessed as nucleotide triphosphate level at 5 mg/kg, po co-dosed with 5 mg/kg sofosbuvir measured after 24 hrs by LC-MS/MS analysis; format: ADME, organism-based, Canis lupus familiaris; conditions: in vivo; method in brief: as §2
[16] = Prodrug conversion in human primary hepatocytes assessed as nucleotide triphosphate level at 100 uM incubated for 4 hrs followed by compound wash-out for 20 hrs and measured following 4 hrs incubation period by LC-MS/MS analysis; format: ADME, cell-based, Hepatocyte
Method in brief: (§3)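 Cryopreserved primary human hepatocytes plated ~55,000 viable cells/well on collagen, medium changed after 4–6 h to Williams E maintenance medium with Geltrex 0.35 mg/mL, overnight at 37 °C; prodrug 100 µM for 4 h, then washed; second plate held a further 20 h drug-free; cells washed with ice-cold HBSS, triphosphate measured by LC-MS/MS at 4 or 24 h.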

[17] = Prodrug conversion in human primary hepatocytes assessed as nucleotide triphosphate level at 100 uM incubated for 4 hrs and followed by compound washout for 20 hrs and measured following 24 hrs incubation period by LC-MS/MS analysis; format: ADME, cell-based, Hepatocyte; method in brief: as §3
[18] = Unbound drug level in dog plasma; format: ADME, cell-free, Canis lupus familiaris
[19] = Unbound drug level in human plasma; format: ADME, cell-free
[20] = Intrinsic clearance in dog hepatocytes; format: ADME, cell-based, Canis lupus familiaris, Hepatocyte; conditions: read-out: CLH (converted)
[21] = tested on: Hepatitis C virus; test: Antiviral activity against HCV genotype 1b Con1 over expressing CES1 infected in human HuH7 replicon cells assessed as inhibition of viral replication after 3 days by luciferase reporter gene assay; format: functional, organism-based, Hepacivirus hominis; conditions: subtype 1b Con1, Huh-7, 72 h
[22] = Distribution coefficient, logD of compound by HT-LCMS analysis; format: physicochemical; conditions: octanol/water
[23] = Aqueous solubility of compound in pH 7.4 phosphate buffer; format: physicochemical
[24] = Stability in dog plasma assessed as parent compound remaining after 4 hrs; format: ADME, cell-free, Canis lupus familiaris; conditions: read-out: Stability
Method in brief: (§4)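 Prodrug incubated 4 h at 37 °C in dog or human plasma; result given as percent parent remaining.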

[25] = Stability in human plasma assessed as parent compound remaining after 4 hrs; format: ADME, cell-free; conditions: read-out: Stability; method in brief: as §4
[26] = tested on: Hepatitis C virus; test: Potency index, ratio of sofosbuvir EC50 to compound EC50 for HCV genotype 1a H77 infected in human HuH7 replicon cells assessed as inhibition of viral replication after 3 days by luciferase reporter gene assay; format: functional, Hepacivirus hominis, subtype 1a H77, Huh-7
Method in brief: (§5)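 Stable subgenomic luciferase-reporter replicon Huh-7 lines, genotype 1a-H77 or 1b-Con1. Test compound and sofosbuvir comparator each run in DMEM with 5% FBS for 3 days. Cells lysed and luciferase activity read. EC50 obtained by nonlinear regression to a 4-parameter logistic equation. Index is sofosbuvir EC50 divided by compound EC50, both from this assay.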

[27] = tested on: Hepatitis C virus; test: Potency index, ratio of sofosbuvir EC50 to compound EC50 for HCV genotype 1b Con1 infected in human HuH7 replicon cells assessed as inhibition of viral replication after 3 days by luciferase reporter gene assay; format: functional, Hepacivirus hominis, subtype 1b Con1, Huh-7; method in brief: as §5

pEC50 [1]: 5.25
pEC50 [2]: 5.32
Structure (SMILES): CC(C)OC(=O)[C@H](C)N[P@](=O)(OC[C@H]1O[C@@H](n2ccc(=O)[nH]c2=O)C(C)(C)C1O)Oc1ccccc1 (single isomer, unassigned)
CC50 [3]: 31600 nM

Structure (SMILES): CC(C)OC(=O)[C@H](C)N[P@](=O)(OC[C@H]1O[C@@H](n2ccc(=O)[nH]c2=O)[C@](C)(Cl)[C@@H]1O)Oc1ccccc1
pEC50 [1]: 6.86
pEC50 [2]: 6.78
CC50 [3]: > 100000 nM

Structure (SMILES): CC(C)OC(=O)[C@H](C)N[P@](=O)(OC[C@H]1O[C@@H](n2ccc(=O)[nH]c2=O)[C@](Cl)(Br)[C@@H]1O)Oc1ccccc1
pEC50 [1]: 6.94
pEC50 [2]: 6.83
CC50 [3]: 80000 nM
pEC50 [4]: 7.52
pEC50 [5]: 6.79
pEC50 [6]: 6.73
pEC50 [7]: 6.58
pEC50 [8]: 7.50
pEC50 [9]: 6.85
pEC50 [10]: 7.52
pEC50 [11]: 7.64
Drug metabolism [12]: 0.088 µM
Drug metabolism [13]: 1.59 µM
Drug metabolism [14]: 0.049 µM
Drug metabolism [15]: 1.02 µM
Drug metabolism [16]: 110 µM
Drug metabolism [17]: 22 µM
fraction unbound [18]: 0.213
fraction unbound [19]: 0.113
CLint scaled [20]: 113 mL/min/kg

pEC50 [1]: 6.70
pEC50 [2]: 6.59
Structure (SMILES): CC(C)OC(=O)[C@H](C)N[P@](=O)(OC[C@H]1O[C@@H](n2ccc(=O)[nH]c2=O)[C@@](Cl)(Br)[C@@H]1O)Oc1ccccc1
CC50 [3]: > 100000 nM

Structure (SMILES): CC(C)OC(=O)[C@H](C)N[P@](=O)(OC[C@H]1O[C@@H](n2ccc(=O)[nH]c2=O)[C@](F)(Br)[C@@H]1O)Oc1ccccc1
pEC50 [1]: 5.52
pEC50 [2]: 5.60
CC50 [3]: 26500 nM

pEC50 [1]: 5.96
pEC50 [2]: 5.86
Drug metabolism [12]: 0.713 µM
Drug metabolism [13]: 4.2 µM
Drug metabolism [14]: 0.244 µM
Drug metabolism [15]: 3.43 µM
Drug metabolism [16]: 157 µM
Drug metabolism [17]: 40 µM
pEC50 [21]: 6.79
logD [22]: 3.3
solubility [23]: > 200 µM
remaining at 4 h [24]: 100%
remaining at 4 h [25]: 100%
fraction unbound [18]: 0.13
fraction unbound [19]: 0.193
CLint scaled [20]: 133 mL/min/kg
Structure (SMILES): CC(C)OC(=O)C(C)(C)NP(=O)(OC[C@H]1O[C@@H](n2ccc(=O)[nH]c2=O)[C@](Cl)(Br)[C@@H]1O)Oc1ccccc1 (stereo partly specified)

Structure (SMILES): CC(C)OC(=O)[C@H](C)N[P@](=O)(OC[C@H]1O[C@@H](n2ccc(=O)[nH]c2=O)C(Cl)(Cl)[C@@H]1O)Oc1ccccc1
pEC50 [1]: 7.37
pEC50 [2]: 7.32
CC50 [3]: > 100000 nM
Ratio EC50 [26]: 3 - 4
Ratio EC50 [27]: 3 - 4

Structure (SMILES): CC(C)OC(=O)[C@H](C)N[P@](=O)(OC[C@H]1O[C@@H](n2ccc(=O)[nH]c2=O)C(F)(F)[C@@H]1O)Oc1ccccc1
pEC50 [1]: 6.65
pEC50 [2]: 6.54
CC50 [3]: 384 nM

Reference: ChEMBL document CHEMBL4609978, “Synthesis and evaluation of 2'-dihalo ribonucleotide prodrugs with activity against hepatitis C virus” (Bioorg Med Chem, 2020)
